Source: ChEMBL document CHEMBL1124740, “Design, synthesis, and 5-lipoxygenase-inhibiting properties of 1-thio-substituted butadienes” (J Med Chem, 1990)
Values belong to the molecule of their own block, whether it stands above or below them.

Assays:
[1] = biological target: T1, Polyunsaturated fatty acid 5-lipoxygenase (Rattus norvegicus, UniProt P12527); assay: Inhibition of 5-lipoxygenase in rat RBL-1 cells; format: cell-based
T1 sequence (P12527 whole entry): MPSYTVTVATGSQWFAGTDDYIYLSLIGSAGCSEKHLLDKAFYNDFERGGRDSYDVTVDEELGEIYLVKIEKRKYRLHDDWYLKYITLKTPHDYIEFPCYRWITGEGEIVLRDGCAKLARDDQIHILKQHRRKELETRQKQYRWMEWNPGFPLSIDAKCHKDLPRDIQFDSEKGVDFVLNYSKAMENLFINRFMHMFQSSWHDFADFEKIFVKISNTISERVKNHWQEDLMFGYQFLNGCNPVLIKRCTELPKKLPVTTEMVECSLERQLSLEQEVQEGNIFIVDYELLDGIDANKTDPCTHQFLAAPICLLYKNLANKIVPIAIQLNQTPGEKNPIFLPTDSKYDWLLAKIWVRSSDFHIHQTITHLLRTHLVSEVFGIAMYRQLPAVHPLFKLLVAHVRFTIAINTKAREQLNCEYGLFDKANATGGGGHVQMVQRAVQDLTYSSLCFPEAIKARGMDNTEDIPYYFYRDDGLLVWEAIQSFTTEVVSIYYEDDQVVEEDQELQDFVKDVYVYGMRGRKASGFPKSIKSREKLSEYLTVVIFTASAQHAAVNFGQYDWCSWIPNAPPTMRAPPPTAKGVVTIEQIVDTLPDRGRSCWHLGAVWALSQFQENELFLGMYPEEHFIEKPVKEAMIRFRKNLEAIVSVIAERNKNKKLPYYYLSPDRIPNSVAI
Procedure, shortened: (§1)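 It was preincubated 5 min at 25 °C with compound or vehicle (2% DMSO) in 0.5 mL of 50 mM KH2PO4, 50 µM ATP, pH 7.0, then substrate was added. Inhibition was taken as the ratio of substrate remaining without versus with inhibitor. IC50 was obtained by linear regression of % inhibition against log concentration.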

[2] = In vitro methemoglobin Induction at 10e-4 M in lysed human red blood cells; format: functional
Procedure, shortened: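 Human red blood cells were lysed, and conversion of their hemoglobin to methemoglobin was followed spectrophotometrically in vitro.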

[3] = Inhibition of 12-HETE mammalian lipoxygenase at a concentration 20 uM; format: functional
Procedure, shortened: (§2)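 Enzyme source was a 100000g supernatant from human polymorphonuclear cells isolated to 95% purity. It was preincubated with or without compound for 10 min at 20 °C in phosphate-buffered saline (pH 8.3) with 0.5 mM MgCl2. The reaction was started with 120 μM arachidonic acid and stopped with citric acid after 5 min. Products were detected by UV at 272 and 232 nm, with PGB2 as internal standard.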

[4] = Inhibition of 5-HETE mammalian lipoxygenase at a concentration 20 uM; format: functional; procedure, shortened: as §2
[5] = Inhibition of LTB4 mammalian lipoxygenase at a concentration 20 uM; format: functional; procedure, shortened: as §2
[6] = Potentiation of 15-HETE mammalian lipoxygenase at a concentration 20 uM; format: functional; procedure, shortened: as §2
Mus musculus [7] = organism: Mus musculus; assay: In vitro inhibition of zymosan stimulated release of Leukotriene C4 from intact mouse peritoneal macrophages; format: functional
Procedure, shortened: (§3)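 Mouse peritoneal macrophages collected by lavage, isolated by adherence and kept in Dulbecco's modified Eagle medium. Cells were pretreated with compound for 60 min, then challenged with opsonized zymosan. LTC4 in cell-free supernatant was measured by radioimmunoassay 3 h after challenge.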

Mus musculus [8] = assay: Inhibition of 5-lipoxygenase in vivo by the measurement of LTC4 release after intraperitoneal 15 min pretreatment (45 min challenge) of mice with a dose of 20 mg/kg; format: functional; conditions: ip
[9] = biological target: T2, Polyunsaturated fatty acid 5-lipoxygenase (Rattus norvegicus) (UniProt P12527); assay: Inhibitory activity against 5-lipoxygenase in RBL-1 cells at a concentration 40 uM.; format: cell-based
T2 sequence (whole entry): T1 sequence (P12527 whole entry)
Procedure, shortened: as §1, with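 “Enzyme source was a 100000g supernatant of RBL-1 cells (2.5 × 10^6 cell equivalents). It” for “It”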

[10] = biological target: T2, Polyunsaturated fatty acid 5-lipoxygenase (Rattus norvegicus); assay: Inhibitory activity against 5-lipoxygenase in RBL-1 cells at 40 uM concentration; format: cell-based
Procedure, shortened: as §1, with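 “Enzyme source was a 100000g supernatant of RBL-1 cells (2.5 × 10^6 cell equivalents). It” for “It”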

[11] = Inhibition of 15-HETE mammalian lipoxygenase at a concentration 20 uM; format: functional; procedure, shortened: as §2
Mus musculus [12] = organism: Mus musculus; assay: In vitro inhibition of zymosan-stimulated release of Leukotriene C4 from intact mouse peritoneal macrophages following 60-min pretreatment/[…]; format: functional; procedure, shortened: as §3
[13] = biological target: T2, Polyunsaturated fatty acid 5-lipoxygenase (Rattus norvegicus); assay: Inhibitory activity against 5-lipoxygenase in RBL-1 cells at a concentration 40 uM; format: cell-based
Procedure, shortened: as §1, with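 “Enzyme source was a 100000g supernatant of RBL-1 cells (2.5 × 10^6 cell equivalents). It” for “It”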

Structure (SMILES): COc1ccc2c(c1)c(CC(=O)O)c(C)n2C(=O)c1ccc(Cl)cc1 [INDOMETHACIN]
IC50 [1]: > 20 µM

Structure (SMILES): NC1=NN(c2cccc(C(F)(F)F)c2)CC1 [BW-755C]
Induction [2]: 17%

Structure (SMILES): CCCCCCCCC#CC/C=C\C=C\Sc1ccc(C(=O)OC)cc1
inhibition [9]: 21%

Structure (SMILES): CC1=NN(CCOc2ccc3ccccc3c2)C(=O)C1 [NAFAZATROM]
Induction [2]: <3%
inhibition [3]: 58%
inhibition [11]: 30%
inhibition [4]: 68%
inhibition [5]: 65%

Continued, in another order:

IC50 [1]: 6.2 µM
inhibition [3]: 0%
inhibition [4]: 58%
inhibition [5]: 60%
Potentiation [6]: 20%
IC50 (Mus musculus [7]): 22 µM
Structure (SMILES): CCCCCCCC/C=C\C/C=C\C=C\SCCCC(=O)OC
Induction [2]: <3%
inhibition in vivo at 20 mg/kg (Mus musculus [8]): 80%

IC50 [1]: 7.2 µM
Structure (SMILES): CCCCCCCC/C=C\C/C=C\C=C\SCCCC(=O)O

inhibition [9]: 45%
Structure (SMILES): CCCCCCCCC#CC/C=C\C=C\Sc1ccccc1C(=O)OC

inhibition [10]: 32%
Structure (SMILES): CC#CC/C=C\C=C\SCCCC(=O)OC

IC50 [1]: 22 µM
IC50 (Mus musculus [12]): > 60 µM
Structure (SMILES): CCCCCCCCCCC/C=C\C=C\SCCCC(=O)OC
Induction [2]: <3%
inhibition in vivo at 20 mg/kg (Mus musculus [8]): 10%

inhibition [13]: 47%
Structure (SMILES): CCCCCCCC/C=C\C/C=C\C=C\SCCC(=O)OC
